Compound activity: PubChem BioAssay, several laboratories
Sampled rows, rich in hits. Any-hit rate of the full collection: about 3.4%.
VIM-2 inh: VIM-2 metallo-beta-lactamase inhibitors, primary screen, biochemical, epi-absorbance readout, Pseudomonas aeruginosa enzyme. purified VIM-2, nitrocefin hydrolysis, epi-absorbance fluorescence. inhibition, % at 5.6 µM. 290,000 compounds, 0.89% hits;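 active means inhibition above the mean of all tested compounds plus 3 SD, cutoff set per screening run, cut at about 7.5% in these data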;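 further: red hydrolysis product quenches plate fluorescence so inhibitors raise well fluorescence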
IMP-1 inhibitor: IMP-1 metallo-beta-lactamase inhibitors, primary screen, biochemical, epi-absorbance readout, Pseudomonas aeruginosa enzyme; purified IMP-1, nitrocefin hydrolysis, epi-absorbance fluorescence; inhibition, % at 5.6 µM; AID 1556, 2009; 290,000 compounds, 0.45% hits;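 active means inhibition above the mean plus 3 SD of all compounds in the same screening run, cut at about 4.5% in these data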
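System: purified IMP-1 / Input: IMP-1 dispensed at 0.2 nM / Medium: 50 mM HEPES pH 7.1, 50 µM ZnSO4, 0.05% Brij 35 / Timing: 15 min enzyme–compound preincubation, then 25 min nitrocefin reaction, 25 °C / Technique: plate fluorescence quenching by hydrolysis product, ex 480/em 530 nm / Repeats: singlicate testing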
MEKK3 PB1 HTS: modulators of MEKK3-MEK5 PB1 binding, primary screen, biochemical, wildtype MEKK3, multiplex bead flow cytometry, Alexa488-MEK5 | binding response (% of control), % at 10 µM | bead-based flow cytometry, Alexa488-MEK5 binding to MEKK3; actives lie on both sides; 0 = blocked by unlabeled MEK5, 100 = vehicle | Mitogen-activated protein kinase kinase kinase 3 (Homo sapiens), Q99759 | 290,000 compounds, 1.4% hits;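 active means binding response more than 3 SD above or below the average of its plate-row segment, actives on both sides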;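 further: Alexa488 bead fluorescence after subtracting the streptavidin-only scavenger bead signal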
Target sequence (Q99759 whole entry, looked up): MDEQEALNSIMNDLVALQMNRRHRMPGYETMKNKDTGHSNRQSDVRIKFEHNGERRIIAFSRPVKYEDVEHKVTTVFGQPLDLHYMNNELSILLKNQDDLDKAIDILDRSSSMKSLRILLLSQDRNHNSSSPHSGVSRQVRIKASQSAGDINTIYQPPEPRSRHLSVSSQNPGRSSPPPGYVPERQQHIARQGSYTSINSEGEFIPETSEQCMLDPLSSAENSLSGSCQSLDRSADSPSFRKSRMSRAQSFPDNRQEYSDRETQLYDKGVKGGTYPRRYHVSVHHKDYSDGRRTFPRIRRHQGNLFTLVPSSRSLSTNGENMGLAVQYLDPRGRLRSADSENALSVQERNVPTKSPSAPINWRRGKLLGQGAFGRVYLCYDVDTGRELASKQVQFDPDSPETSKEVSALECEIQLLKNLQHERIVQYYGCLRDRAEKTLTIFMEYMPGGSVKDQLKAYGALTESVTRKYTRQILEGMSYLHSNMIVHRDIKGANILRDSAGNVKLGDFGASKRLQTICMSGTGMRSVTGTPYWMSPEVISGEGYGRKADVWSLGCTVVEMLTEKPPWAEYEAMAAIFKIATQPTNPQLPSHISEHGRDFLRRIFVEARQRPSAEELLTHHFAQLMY
MEKK2 mut-MEK5: MEK5 binding signal on mutant MEKK2 PB1, primary screen, biochemical, multiplex bead flow cytometry, Alexa488-MEK5; 290,000 compounds, 0.35% hits; Alexa488-MEK5 binding to MEKK2 mutant; AID 1530, 2009; percent response, % at 10 µM; in the data active means percent response above about 24%, passing the limit was not always enough
MEKK2 WT-MEK5: modulators of MEK5 binding to wildtype MEKK2, primary screen, biochemical, multiplex bead flow cytometry, Alexa488-MEK5; binding response (% of control), % at 10 µM; Mitogen-activated protein kinase kinase kinase 2 (Homo sapiens), Q9Y2U5; 290,000 compounds, 1.1% hits; Alexa488-MEK5 binding to MEKK2 WT; actives lie on both sides; in the data active means binding response below about 67% or above about 130%
MEKK2wt confirm: modulators of MEK5 binding to wildtype MEKK2, confirmation, biochemical, single concentration, multiplex bead flow cytometry. shares compounds with MEKK3 PB1 HTS. Alexa488-MEK5 binding to MEKK2 WT; actives lie on both sides. binding response (% of control), % at 10 µM. 5,900 compounds, 2.4% hits. AID 1892, 2009; in the data active means binding response below about 16% or above about 210%; inactive means in between
MEKK2mut-MEK5: mutant MEKK2 PB1-MEK5 binding signal retest – biochemical, single concentration, multiplex bead flow cytometry, confirmation; shares compounds with MEKK3 PB1 HTS; Alexa488-MEK5 binding to MEKK2 mutant; percent response, % at 10 µM; 5,900 compounds, 2% hits; AID 1893, 2009; in the data active means percent response mostly above about 71%, no sharp cut-off; inactive means mostly below about 38%;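 further: higher means compound restores mutant binding toward wildtype level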
MEKK3 confirm: MEKK3 wild-type PB1 binding to MEK5, inhibitors, confirmation, biochemical, bead multiplex flow cytometry, single concentration, wildtype | shares compounds with MEKK3 PB1 HTS | Alexa488-MEK5 binding to MEKK3; active compounds read low | binding response (% of control), % at 10 µM | 5,900 compounds, 1.8% hits | AID 1894, 2009;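 active means binding response below 72% of control, or above a set upper limit, though filed actives all read lower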;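 further: lower values mean stronger disruption of MEK5 binding to MEKK3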
A number is an active result; n = inactive; x = no result given; [ ] = another dose, or the depositor's remark.

SMILES | VIM-2 inh | IMP-1 inhibitor | MEKK3 PB1 HTS | MEKK2 mut-MEK5 | MEKK2 WT-MEK5 | MEKK2wt confirm | MEKK2mut-MEK5 | MEKK3 confirm
COc1ccc(C(C(N)=O)c2ncc(C(F)(F)F)cc2Cl)cc1 (configuration not stated) | n | n | 150.0 | n | n | n | n | n
Cc1cc2ccccc2n1CCNC(=O)c1ccc(Br)o1 | n | n | 47[inhibitor] | n | n | n | n | 53
O=C1CC(c2ccccc2)CC(O)=C1C=NCCN1CCN(C(=S)Nc2cccc(Cl)c2)CC1 (configuration not stated) | n | n | n | n | n | x | x | x
COc1ccc2c(c1)c(CC(=O)Nc1cc(C)ccc1C)c(C)n2C(=O)c1ccc(Cl)cc1 | n | n | n | n | n | x | x | x
CCc1sc(-c2c(C#N)c(N)nc3c2CCCCCC3)cc1[N+](=O)[O-] | n | n | 1.0[inhibitor] | n | 1.0[inhibitor] | n | n | n
CCCCn1c(-c2ccc(C(C)(C)C)cc2)nc2cc3[nH]c(=O)c(C(C)C)nc3cc21 | n | n | n | n | 69.0[inhibitor] | n | n | n
Cc1c(CC(C)C)nc(N)c(C#N)c1-c1ccccc1 | n | n | n | n | n | x | x | x
CCN1CCN(C(c2cccc(OC)c2OC)c2nnnn2Cc2ccco2)CC1 (configuration not stated) | n | n | n | n | n | x | x | x
O=C(Nc1ccc(-c2nc3ccccc3[nH]2)cc1)c1ccc2c(c1)OCO2 | n | 28 | 81[inhibitor] | n | n | n | n | n
Cc1nn(C)cc1CN1CCCC(C(=O)c2ccc(-c3ccccc3)c(F)c2)C1 (configuration not stated) | n | n | n | n | 147.0 | n | n | n
O=C(Nc1cccc(-c2cccc(Cl)c2)c1)C1CCN(Cc2ccccn2)CC1 | n | n | n | n | 140 | n | n | n
CCOC(=O)C1CN(S(=O)(=O)c2ccccc2)C1 | n | n | n | n | n | x | x | x
CCC(CC)NC(=O)COC(=O)c1ccc(OCc2ccc(C(C)=O)cc2OC)c(OC)c1 | n | n | n | n | n | x | x | x
CC1(OC(=O)C2CCCC2)C(=O)C=C2C=C(c3ccsc3)N(CCCCO)C=C2C1=O (configuration not stated) | x | x | n | n | n | x | x | x
CCCCCCCCNC(C)C(O)c1ccc(SC(C)C)cc1 (configuration not stated) | n | n | n | 48.0 | 142.0 | n | n | n
CC(=O)C1=NN(c2ccccc2)C(c2cccs2)N1c1ccc(N(C)C)cc1 (configuration not stated) | n | n | n | n | n | x | x | x
O=[N+]([O-])c1cc(C(F)(F)F)cc([N+](=O)[O-])c1NCCCNc1ccc([N+](=O)[O-])c2cccnc12 | n | n | 68[inhibitor] | n | n | n | n | n
CCOC(=O)c1sc(-c2cccc(C(F)(F)F)c2)nc1O | n | n | n | n | n | x | x | x
O=[N+]([O-])c1ccc(CSc2nnc(SCc3ccccc3)s2)cc1 | n | n | 60[inhibitor] | n | n | n | n | n
COc1ccc(NC(=O)CN2C(=O)CSC(C)C2=O)c(OC)c1 (configuration not stated) | n | n | 137 | n | n | n | n | n
C/C(=N\NC(=O)CCC(=O)NCc1ccccc1)c1ccco1 | n | n | n | n | n | x | x | x
CCOc1ccc(C(C)(N)C(=O)O)cc1 (configuration not stated) | n | n | n | n | n | x | x | x
Fc1ccccc1/C=C/c1ccc2ccccc2n1 | n | n | 130 | n | n | n | n | n
O=S(=O)(c1ccccc1)N1CCN(C(=S)Nc2ccc(Br)cc2)CC1 | n | n | n | n | n | x | x | x
COc1ccc(CSc2n[nH]c(C)n2)cc1[N+](=O)[O-] | n | n | 130 | n | n | -3.0[inhibitor] | n | n
SMILES | VIM-2 inh | IMP-1 inhibitor | MEKK3 PB1 HTS | MEKK2 mut-MEK5 | MEKK2 WT-MEK5 | MEKK2wt confirm | MEKK2mut-MEK5 | MEKK3 confirm
COc1cccc(C(=O)C2CCCN(Cc3cccn3-c3ccccn3)C2)c1 (configuration not stated) | n | n | n | n | n | x | x | x
COc1cc(NC(=O)C2CCN(S(=O)(=O)c3cccnc3)CC2)cc(OC)c1OC | n | n | n | 25 | n | n | n | n
CCOc1ccc(-c2nnc(NC(=O)Cc3cc(OC)c(OC)c(OC)c3)o2)cc1 | n | n | n | n | n | x | x | x
CCn1cc(C(=O)O)c(=O)c2cc(F)c(N3CCNCC3)cc21 | n | n | 74[inhibitor] | n | n | n | n | n
COc1ccccc1Oc1ccc(N2CC(C(=O)OCC(=O)c3ccccc3)CC2=O)cc1 (configuration not stated) | n | n | 6.0[inhibitor] | n | 9.0[inhibitor] | n | n | n
O=C(NCc1ccccc1F)C1CCCN1C(=O)NC1CCCCC1 (configuration not stated) | n | n | n | n | n | x | x | x
O=C(COc1ccc2c(c1)C(=O)CC1(CCCCC1)O2)NCc1ccccn1 | n | n | n | n | n | x | x | x
S=c1[nH]c2ccc3ccccc3c2[nH]1 | n | n | n | n | n | x | x | x
Cc1ccc(-c2cc(C(=O)NCc3cccs3)no2)cc1 | n | n | n | n | n | x | x | x
O=S(=O)(c1ccc(F)cc1)n1ccc(-c2cccc(OCc3c(F)cccc3Cl)c2)n1 | n | n | 2.0[inhibitor] | n | 2.0[inhibitor] | n | n | n
COC(=O)CSc1nnc2cc(C)c3ccccc3n12 | 10 | n | 46[inhibitor] | n | 41[inhibitor] | n | n | n
c1ccc(-c2nnc(N3CCN(c4ccccc4)CC3)nc2-c2ccccc2)cc1 | n | n | n | n | n | x | x | x
O=C1c2ccccc2-c2onc3ccc(NCc4ccco4)c1c23 | n | n | 52.0[inhibitor] | n | 53.0[inhibitor] | n | n | 59.0
CCCCCCCCCCCCCCCC[n+]1cccc2ccccc21 | n | n | 133.0 | n | 157.0 | 252.0 | 165.0 | n
Cc1ccc(NC(=O)c2ccc(NCCc3ccccc3)c([N+](=O)[O-])c2)cc1F | n | n | n | n | 5.0[inhibitor] | n | n | n
O=C(Nc1cccc(-c2cccc(Cl)c2)c1)C1CCN(Cc2ccon2)CC1 | n | n | n | n | n | x | x | x
CN1CCC(=C2c3ccccc3CC(=O)c3sccc32)CC1 | n | n | n | n | n | x | x | x
COc1ccc(/C=C2\CCc3c2nc2ccccc2c3C(=O)O)cc1OC | n | n | n | n | n | x | x | x
Cc1oc2ccc(NS(=O)(=O)c3ccccc3)cc2c1C(=O)Nc1ccccc1 | n | n | 129 | n | n | n | n | n
